Assay results: ChEMBL document CHEMBL1139853, “Anxiolytic effects of erythrinian alkaloids from Erythrina mulungu” (2007)
Activity calls are given as the source filed them. The calls are words filed in the database; no cut-off is given here.

Columns and labels:
Mus musculus [1] = test: Locomotor activity in Swiss mouse measured as number of crossings in the arena test at 3 mg/kg, po; type: functional
In short: (§1)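 Male Swiss mice (25-35 g, naive) given the test agent orally at 3-10 mg/kg as a saline suspension, 30 min before testing. Saline po served as vehicle; diazepam 2 mg/kg ip (saline + 2% Tween 80) was the reference. Arena locomotor test scoring crossings and rearings; mean ± SEM reported.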

Mus musculus [2] = test: Locomotor activity in Swiss mouse measured as number of rearings in the arena test at 3 mg/kg, po; type: functional; in short: as §1
Mus musculus [3] = test: Locomotor activity in Swiss mouse measured as number of crossings in the arena test at 10 mg/kg, po; type: functional; in short: as §1
Mus musculus [4] = test: Locomotor activity in Swiss mouse measured as number of rearings in the arena test at 10 mg/kg, po; type: functional; in short: as §1
Mus musculus [5] = test: Antianxiolytic activity in Swiss mouse assessed as impairment of inhibitory avoidance task by elevated T-maze test at 3 mg/kg, po; type: functional, organism-based; set-up: dose 3 mg/kg
In short: (§2)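 Naive male Swiss mice (25-35 g) received alkaloid suspended in saline (NaCl 0.9%) orally (3-10 mg/kg range) 30 min before testing, with saline vehicle controls. Inhibitory avoidance latency to leave the enclosed arm was measured in an elevated T-maze (38.5 cm high; three 30 cm × 5 cm arms). Analysis was one-way ANOVA followed by Duncan's test.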

Mus musculus [6] = test: Antianxiolytic activity in Swiss mouse assessed as impairment of inhibitory avoidance task by elevated T-maze test at 10 mg/kg, po; type: functional, organism-based; set-up: dose 10 mg/kg; in short: as §2
Mus musculus [7] = test: Antianxiolytic activity in Swiss mouse assessed as effect on latency to leave the open arm by elevated T maze test at 10 mg/kg; type: functional, organism-based; set-up: dose 10 mg/kg
In short: (§3)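 Male Swiss mice, 25-35 g, experimentally naive, group-housed 10 per cage on a 12 h light cycle at 23 ± 1 °C/55 ± 5% humidity. Test agent suspended in saline (NaCl 0.9%) and given orally (3-10 mg/kg) 30 min before the session; vehicle saline po; diazepam reference 2 mg/kg ip in saline + 2% Tween 80. Elevated T-maze 38.5 cm above the floor, three 30 cm × 5 cm arms. One-way ANOVA followed by Duncan's test.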

Mus musculus [8] = test: Antianxiolytic activity in Swiss mouse assessed as reduction of latency to leave the enclosed arm by elevated T maze test at 10 mg/kg, po; type: functional, organism-based; set-up: dose 10 mg/kg; in short: as §3
Mus musculus [9] = test: Antianxiolytic activity in Swiss mouse assessed as reduction of latency to leave the enclosed arm by elevated T maze test at 3 mg/kg, po; type: functional, organism-based; set-up: dose 3 mg/kg; in short: as §3
Mus musculus [10] = test: Antianxiolytic activity in Swiss mouse assessed as effect on latency to leave the open arm by elevated T maze test at 2 mg/kg, ip; type: functional, organism-based; set-up: dose 2 mg/kg
In short: (§4)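 Male Swiss mice (25-35 g, naive), group-housed on a 12 h light cycle. Diazepam was suspended in saline + 2% Tween 80 and given ip 30 min before the session. Elevated T-maze raised 38.5 cm above the floor, with three 30 cm × 5 cm arms; arm-exit latencies were recorded. Analysis was one-way ANOVA with Duncan's post hoc test.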

Mus musculus [11] = test: Antianxiolytic activity in Swiss mouse assessed as reduction of latency to leave the enclosed arm by elevated T maze test at 2 mg/kg, ip; type: functional, organism-based; set-up: dose 2 mg/kg; in short: as §4

Row | Compound | Activity (Mus musculus [1]) | Activity (Mus musculus [2]) | Activity (Mus musculus [3]) | Activity (Mus musculus [4]) | Activity (Mus musculus [5]) | Activity (Mus musculus [6]) | Activity (Mus musculus [7]) | Activity (Mus musculus [8]) | Activity (Mus musculus [9]) | Activity (Mus musculus [10]) | Activity (Mus musculus [11])
1 | COc1cc2c(cc1OC)[C@]13C[C@@H](OC)C=CC1=CCN3C[C@H]2O | 135.3 | 29.6 | 159 | 29.63 | Active | Active | – | – | – | – | –
2 | COc1cc2c(cc1OC)[C@]13C[C@@H](O)C=CC1=CCN3C[C@H]2O | 158.5 | 27.7 | 126.56 | 22.44 | – | – | inactive | Active | – | – | –
3 | COc1cc2c(cc1OC)[C@]13C[C@@H](O)C=CC1=CCN3CC2 | 157.33 | 37.07 | 157.93 | 31.71 | – | – | – | Active | Active | – | –
4 | CN1C(=O)CN=C(c2ccccc2)c2cc(Cl)ccc21 | – | – | – | – | Active | Active | – | Active | – | inactive | Active
